Measurements from different studies.
M-phase phosphoprotein 8 chromodomain: M-phase phosphoprotein 8, chromodomain (Homo sapiens, UniProt Q99549)
ESR1: Estrogen receptor (ESR1, Homo sapiens, UniProt P03372)
AChE: AChE (Phlebotomus papatasi, UniProt M1F887)

Structure (SMILES) | target | assay | quantity | result
CCN(CCCC[C@H](NC(=O)[C@H](CC(C)C)NC(=O)[C@H](C)NC(=O)[C@H](Cc1ccccc1)NC(=O)c1ccoc1)C(=O)N[C@@H](CO)C(N)=O)C(C)C | M-phase phosphoprotein 8 chromodomain | cell-free assay, TR-FRET | IC50 | 1.2 µM
O=C(CCCc1ccccc1)OC(CCN1CCN(CCCN(c2ccc(F)cc2)c2ccc(F)cc2)CC1)c1ccccc1 (centres unmarked) | Norepinephrine transporter (Slc6a2, Rattus norvegicus, UniProt Q9WTR4) | ligand displacement, radioligand | Ki | > 10 µM
Clc1ccc(-c2ccccc2Cl)cc1 | ESR1 | reporter gene, agonist, luciferase | EC50 | 20 µM
Cc1cc(O)cc(C)c1C[C@H](N)C(=O)N[C@H](C)C(=O)NCC(=O)N[C@@H](Cc1ccc(Cl)cc1)C(=O)N(C)CCC[C@@]1(c2ccc(F)cc2)OCc2cc(C#N)ccc21 | Alpha-2C adrenergic receptor (ADRA2C, Homo sapiens, UniProt P18825) | ligand displacement, radioligand | Ki | 0.24 µM
C[C@H]1CCC[C@H](O)CCCCCc2cc(O)cc(O)c2C(=O)O1 | ESR1 | reporter gene, agonist, luciferase | EC50 | 0.000134 µM
CC[N+](C)(C)c1cccc(O)c1 | AChE | enzyme activity, inhibitor | IC50 | 1.18 µM
CCN(CCCC[C@H](NC(=O)[C@H](CC(C)C)NC(=O)[C@H](C)NC(=O)[C@H](Cc1ccccc1)NC(=O)c1ccncc1)C(=O)N[C@@H](CO)C(N)=O)C(C)C | M-phase phosphoprotein 8 chromodomain | cell-free assay, TR-FRET | IC50 | 0.99 µM
Oc1ccc(-c2cc(Cl)ccc2Cl)c(Cl)c1 | ESR1 | reporter gene, agonist, luciferase | EC50 | 0.2 µM
CCN(CCCC[C@H](NC(=O)[C@H](CC(C)C)NC(=O)[C@H](C)NC(=O)[C@H](Cc1ccco1)NC(=O)c1cccnc1)C(=O)N[C@@H](CO)C(N)=O)C(C)C | M-phase phosphoprotein 8 chromodomain | cell-free assay, TR-FRET | IC50 | 11 µM
C[C@H]1CCC[C@H](O)CCC/C=C/c2cc(O)cc(O)c2C(=O)O1 | ESR1 | reporter gene, agonist, luciferase | EC50 | 0.00013 µM
COc1cc2c3cc1Oc1cc(ccc1O)C[C@@H]1c4c(cc(OC)c(O)c4Oc4ccc(cc4)C[C@@H]3N(C)CC2)CC[N+]1(C)C | AChE | enzyme activity, inhibitor | IC50 | 38.9 µM
Oc1ccc(-c2ccc(Cl)cc2)c(Cl)c1 | ESR1 | reporter gene, agonist, luciferase | EC50 | 0.1 µM
CCN(CCCC[C@H](NC(=O)[C@H](CC(C)C)NC(=O)[C@H](C)NC(=O)[C@H](Cc1c(F)c(F)c(F)c(F)c1F)NC(=O)c1cccnc1)C(=O)N[C@@H](CO)C(N)=O)C(C)C | M-phase phosphoprotein 8 chromodomain | cell-free assay, TR-FRET | IC50 | 1.6 µM
CCCCCNC(=N)N/N=C/c1c[nH]c2ccc(OC)cc12 | 5-hydroxytryptamine receptor 1A (HTR1A, Homo sapiens, UniProt P08908) | calcium signal, agonist, fluorescence | EC50 | 18 µM
